Bioassay records deposited in PubChem by several laboratories.
Shown are actives, neighbours in structure and some others; about 3.6% of the full set was active somewhere.
ATG4B inh – inhibitors of human ATG4B cysteine protease; Q9Y4P1; ATG4B cleavage of LC3-PLA2, NBD-HPC fluorescence, 1 h; inhibition, % at 8.33 µM; 340,000 tested, 0.51% active; AID 504462; in the data active = inhibition above about 40%
Target sequence (Q9Y4P1 whole entry, looked up): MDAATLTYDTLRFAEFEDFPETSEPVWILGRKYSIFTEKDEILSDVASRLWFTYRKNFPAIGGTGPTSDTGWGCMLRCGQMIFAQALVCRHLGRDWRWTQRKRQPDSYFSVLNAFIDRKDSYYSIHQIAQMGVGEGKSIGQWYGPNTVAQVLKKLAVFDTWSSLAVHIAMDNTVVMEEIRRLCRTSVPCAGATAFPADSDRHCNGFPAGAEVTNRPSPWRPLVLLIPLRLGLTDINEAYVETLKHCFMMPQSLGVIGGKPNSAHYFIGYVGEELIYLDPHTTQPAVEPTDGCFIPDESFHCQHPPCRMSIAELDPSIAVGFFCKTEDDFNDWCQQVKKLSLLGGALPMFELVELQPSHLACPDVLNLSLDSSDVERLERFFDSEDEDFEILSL
SENP1 inh – SENP1 (human) catalytic domain inhibition. Q9P0U3. inhibition, % at 10 µM. recombinant SENP1 catalytic domain, CyPet-SUMO1-YPet FRET cleavage. 360,000 tested, 0.21% active;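 active = inhibition at least 30% at 10 µM, raw YFP signal under a set limit, fluorescence ratio 0.5 to 1.5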;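 also: 0% = enzyme with DMSO and 100% = no enzyme wells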
Target sequence (Q9P0U3 419-644 limits assumed): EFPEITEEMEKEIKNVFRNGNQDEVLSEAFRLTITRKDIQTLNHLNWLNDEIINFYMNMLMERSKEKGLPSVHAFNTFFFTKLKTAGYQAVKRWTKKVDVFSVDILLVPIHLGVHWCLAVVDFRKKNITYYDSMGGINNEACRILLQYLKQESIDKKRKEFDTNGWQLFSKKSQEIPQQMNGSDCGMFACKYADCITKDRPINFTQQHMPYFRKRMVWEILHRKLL
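System: Recombinant human SENP1 catalytic domain, His6-tagged | Incubation: Enzyme reaction for 50 min at room temperature, dark | Medium: Tris pH 8 with BME, BSA, NP40 and catalase | Also added: 25 nM SUMO1 FRET substrate | Compound: 10 µM single point, 0.5% DMSO | Measured by: FRET fluorescence in CFP and YFP emission channels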
UCH37 DUB inh – human UCH37 deubiquitinating enzyme inhibition | 330,000 tested, 0.33% active | Q9Y5K5 | inhibition, % (no concentration beside the values) | purified proteasome/UCH37, Ub-AMC cleavage fluorescence;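 active = mean inhibition over replicate wells above about 20%, limit read from the data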;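 also: 0% = compound-free wells with enzyme and 100% = wells lacking proteasome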
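Material: human UCH37 enzyme supplied as purified proteasome complex / Amount: 0.15 nM proteasome as dispensed / Buffer or medium: pH 7.4 Tris-HCl (50 mM) with ovalbumin, ATP-MgCl2, DTT / Times: preincubation 30 min, reaction 25 min, room temperature / Technique: AMC fluorescence from Ub-AMC cleavage, excitation 355 nm, emission 460 nm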
NR3A LBD binder – modulators (binders) of human NR3A ligand-binding domain; NR3A LBD differential scanning fluorimetry, Tm shift; 0% = protein alone, 100% = glycine-bound protein; AID 1259313; Tm shift relative to glycine control, % at 25 µM; 340,000 tested, 2.5% active;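 active = melting temperature shift of at least 10% of the positive control shift, at one fixed dose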
NadD block – inhibitors of Staphylococcus aureus NadD | purified NadD enzyme, colorimetric absorbance read-out | inhibition, % at 20 µM | 360,000 tested, 0.78% active | AID 602399; in the data active = inhibition above about 26%
Active calls of the source: *; i = inactive; · = no result shown; ! = not active in a repeat.

SMILES	ATG4B inh	SENP1 inh	UCH37 DUB inh	NR3A LBD binder	NadD block
O=c1c(-c2ccccc2)c(-c2ccccc2)oc2cc(O)cc(O)c12	3	3	3	20*	-5
Cc1nc2cc(NC(=O)c3ccc(Br)s3)ccc2s1	-13	1	-28	25*	-10
C/C(=N\NC(=S)Nc1cccc(C)c1)c1cccc(N)c1	-10	-2	·	-2	14
CC1=Nc2ccccc2/C1=C/c1nc(-c2ccc(C)s2)oc1O	-6	-32	5	20*	12
CC(CC(=O)Nc1cc(Cl)ccc1Cl)=NNC(=O)COc1cccc(C)c1	·	·	-2	·	·
CN1C/C(=C/c2cccnc2)C(=O)/C(=C/c2cccnc2)C1	-8	-5	7	20*	3
O=C(Nc1ccc(-c2csc(Nc3ccccc3)n2)cc1)c1cccc(C(F)(F)F)c1	-4	2	3	26*	15
C=C1CCC[C@]2(C)C[C@H]3OC(=O)C(CNCC(C)C)[C@H]3CC12 (stereo not given in full)	6	2	21*	-3	-2
O=C(Nc1ccc2c(c1)Cc1ccccc1-2)c1ccncc1	-12	2	-3	18*	-3
CC[n+]1c(C=C2C=C(C)OC(C)=C2)sc2ccccc21	0	-82	23*	-3	10
Nc1c(C(=O)N/N=C/c2ccccc2)cnn1-c1ccccc1	-3	2	·	15*	-12
COc1cc(C2=NOC(C(=O)N3CCOCC3)C2)cc(OC)c1OC (stereo not given)	-7	1	3	13*	-8
Cc1c(C=NNC(=O)c2cc(Br)ccc2O)c(=O)n(C)c(=O)n1C	·	·	11	·	·
CCOC(=O)c1c2c3c(cccc3[nH]c1=O)C(=O)c1ccccc1-2	4	-1	0	0	6
CC(=O)Nc1c(C(=O)c2ccc(F)cc2)oc2ccccc12	10	-1	-5	-1	-3
N#CCSc1ncnc2sc3c(c12)CCC3	10	-28	5	-4	11
CCCCOP(=O)(OCCCC)C(Nc1ccccc1)c1ccc2c(c1)OCO2 (stereo not given)	15	-1	2	14*	-3
O=C1NC[C@H](Cc2ccccc2)N(C[C@H]2CCCN2C[C@H](Cc2ccccc2)N2C[C@H](Cc3ccccc3)N(CC3CCCCC3)C(=O)C2=O)C1=O	·	1	·	-4	17
CCOc1ccc(S(=O)(=O)N2CCC(C(=O)N3CCN(C)CC3)CC2)cc1Cl	-1	0	3	-1	-4
Cc1nnc(SCc2cccc3ccccc23)s1	-5	1	6	-2	-8
CCOc1cc(C=NNC(=O)C2CCCC2)ccc1OC(C)C	·	·	2	·	·
CCCc1[nH]n(-c2ccc([N+](=O)[O-])cc2)c(=O)c1C=NCCc1c[nH]c2ccccc12	2	4	8	22*	-5
CCN(CC)c1ccc2cc(C(N)=O)c(=NNC(=O)c3ccncc3)oc2c1	·	·	22*	·	·
CN(Cc1c(C(=O)NN=Cc2c(F)cccc2Cl)nnn1-c1nonc1N)c1ccccc1	·	·	0	·	·
O=c1[nH]c(/C=C/c2ccccc2F)nc2ccccc12	2	0	-58	39*	0
SMILES	ATG4B inh	SENP1 inh	UCH37 DUB inh	NR3A LBD binder	NadD block
Cc1cc(C)n(C(=O)CNc2ccccc2Cl)n1	4	5	-1	-1	2
Cc1nc(C)c(C(=O)OCC(=O)Nc2ccccc2)s1	-1	-2	-1	-4	-4
COc1cccc(CN(CC2CCCO2)S(=O)(=O)c2ccc(-n3cnnn3)c(OC)c2)c1 (stereo not given)	-5	1	1	10*	-40
CC(C)(C)NC(=O)C(=O)NN=Cc1ccc(Br)cc1	·	·	-4	·	·
COc1ccc(NC(=O)CC2C(=O)N(C)C(=S)N2Cc2ccc3c(c2)OCO3)cc1 (stereo not given)	-6	6	1	14*	-1
CC(Cc1ccccc1)=NNC(=O)C1CCCCC1	·	·	3	·	·
NC(Cn1nnc(-c2ccccc2)n1)=NO	·	·	3	·	·
O=C(CCc1ccccc1)NN=Cc1cc(Br)ccc1O	·	·	1	·	·
Cc1cc(C(=O)NN=C/C(Br)=C/c2ccccc2)c(C)o1	·	·	1	·	·
CCCC(=O)N1N=C(c2ccccc2)CC1c1cn(C)c2ccccc12 (stereo not given)	1	-8	3	15*	-5
OCCN(C=Nc1nc(-c2ccc(Br)cc2)cs1)CCO	·	·	3	·	·
O=C(Nc1ccc(Nc2ccccc2)cc1)c1c(F)c(F)c(F)c(F)c1F	0	2	5	15*	-4
Cc1ccc(-c2cc(C(=O)N/N=C/c3ccc(Cl)cc3)n[nH]2)o1	-1	-1	·	31*	5
CC1=Nc2ccc(C)cc2/C1=C/c1c(N)n2c(S(=O)(=O)C(C)C)nsc2nc1=O	12	-93	3	18*	9
O=[N+]([O-])c1cc(Cl)cc(C=NNc2ccccn2)c1O	·	·	1	·	·
CC(=NNc1nc(C)cc(C)n1)c1ccc(N2CCOCC2)cc1	·	·	6	·	·
Cc1ccc(NC(=O)c2ccccc2NS(=O)(=O)c2ccc(Cl)s2)cc1S(=O)(=O)N1CCOCC1	0	2	-3	24*	2
COc1ccc(NC(=O)CC2C(=O)N(c3cccc(OC)c3)C(=O)N2CCC(C)C)cc1 (stereo not given)	-5	1	-1	11*	-11
COc1ccc(-c2cc(C(=O)NN=Cc3cccnc3)c3cc(C)cc(C)c3n2)cc1	·	·	i	·	·
O=C(Nc1ccc(N2CCCC2)cc1)c1ccc(Br)o1	-4	-3	4	1	44*
CCCCC(=Nc1ccc(N)cc1)C1=C(O)C(C(=O)OC)C(C)(C)CC1=O (stereo not given)	-13	48*	4	-2	-2
O=C(CSc1nnnn1-c1ccccc1)Nc1ncc(Cc2ccccc2Cl)s1	-2	0	0	1	1
O=C(c1cc(-c2ccc(Cl)cc2)on1)N1CCc2ccccc2C1	-4	1	3	0	-12
O=C(Nc1ccccc1C(=O)Nc1nnc(C(F)(F)F)s1)c1ccccc1Cl	14	-2	-16	18*	-3
Cc1ccc(S(=O)(=O)NN=Cc2ccc(O)cc2O)cc1[N+](=O)[O-]	·	·	4	·	·
SMILES	ATG4B inh	SENP1 inh	UCH37 DUB inh	NR3A LBD binder	NadD block
COc1ccc2nc(NC(=O)c3ccc(NC(=O)C4CCCO4)cc3)sc2c1 (stereo not given)	-12	0	-172	20*	-2
CC(C)c1ccc(C(=O)NN2C(=O)C3CCCCC3C2=O)cc1 (stereo not given)	-8	2	0	25*	0
COc1ccc(C=NNc2ccc([N+](=O)[O-])cc2[N+](=O)[O-])c(C(=O)O)c1OC	·	·	16	·	·
CC(=NNC(=O)Cn1nc(C)cc1C)c1ccc([N+](=O)[O-])cc1	·	·	2	·	·
Cc1ccc2cc(C=C(C#N)C#N)c(N3CCCCC3)nc2c1	4	-1	6	0	1
CCN1C(=O)C(F)(CC)C(=O)c2ccccc21 (stereo not given)	-2	-1	3	13*	-3
C[C@H]1CN([C@@H](C)CO)C(=O)c2cccc(NC(=O)Nc3ccc(C(F)(F)F)cc3)c2O[C@@H]1CN(C)S(=O)(=O)c1ccc(Cl)cc1	-12	1	5	23*	-9
COC(=O)C(=NNc1ccc(C)cc1)N1CCCc2ccccc21	·	·	2	·	·
CC1Nc2ncnc(N3CCc4ccccc4C3)c2N(Cc2ccc(Br)cc2)C1=O (stereo not given)	8	4	4	-11	45*!
COc1ccc(S(=O)(=O)N2CCOCC2)cc1NC(=O)COc1ccc(C)cc1	-19	-1	1	18*	2
